Test results taken from ChEMBL document CHEMBL1139389, “Discovery of the Poly(ADP-ribose) polymerase (PARP) inhibitor 2-[(R)-2-methylpyrrolidin-2-yl]-1H-benzimidazole-4-carboxamide (ABT-888) for the treatment of cancer” (J Med Chem, 2009).

How the values were obtained:
[1] = Cmax in Sprague-Dawley rat at 5 mg/kg, po; format: ADME, organism-based; design: dose 5 mg/kg, route oral; conditions: in vivo
[2] = Protein binding in Sprague-Dawley rat plasma at 5 uM; format: ADME, cell-free; conditions: read-out: PPB (converted)
MX1 [3] = test: Potentiation of carboplatin-induced cytotoxicity against human MX1 cells xenografted in SCID mouse assessed as growth inhibition at 25 mg/kg/day, sc osmotic minipump after 42 days relative to carboplatin monotherapy; format: functional; conditions: route subcutaneous
In short: (§1)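 MX-1 xenograft: 0.2 cc of 1:10 tumor brei injected sc into the flank of female SCID mice on day 0; size-matched on day 15, 10 mice/group. Inhibitor 1–50 mg/kg/day by sc osmotic minipump for 14 days from day 18; carboplatin 10 mg/kg ip on days 20, 24 and 28. Caliper volumes as L×W²/2; TGI relative to carboplatin alone.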

Cytochrome P450 2E1 = Cytochrome P450 2E1 (Homo sapiens, UniProt P05181); test: Inhibition of CYP2E1 in human liver microsomes; format: ADME, Microsome
Cytochrome P450 3A4 = Cytochrome P450 3A4 (Homo sapiens, UniProt P08684); test: Inhibition of CYP3A4 in human liver microsomes; format: ADME, Microsome
[4] = Clearance in cynomolgus monkey at 2.5 mg/kg; format: ADME, organism-based, Macaca fascicularis; design: dose 2.5 mg/kg; conditions: in vivo
[5] = Protein binding in cynomolgus monkey plasma at 5 uM; format: ADME, cell-free, Macaca fascicularis; conditions: read-out: PPB (converted)
MX1 [6] = test: Potentiation of cyclophosphamide-induced cytotoxicity against human MX1 cells xenografted in SCID mouse assessed as growth inhibition at 12.5 mg/kg/day, sc osmotic minipump after 48 days relative to cyclophosphamide monotherapy; format: functional; conditions: route subcutaneous
In short: (§2)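 Female SCID mice bearing sc MX-1 brei (0.2 cc of 1:10, day 0), size-matched on day 15, 10 per group. Inhibitor 5, 12.5 or 25 mg/kg/day by sc osmotic minipump for 14 days from day 18; cyclophosphamide 12.5 mg/kg ip on days 20, 24 and 28. Volumes from caliper L×W²/2; TGI versus cyclophosphamide alone.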

[7] = Volume of distribution at steady state in Sprague-Dawley rat at 5 mg/kg; format: ADME, organism-based; design: dose 5 mg/kg; conditions: in vivo, read-out: Vdss
[8] = Oral bioavailability in Beagle dog at 2.5 mg/kg; format: ADME, organism-based, Canis lupus familiaris; conditions: in vivo
[9] = Protein binding in Beagle dog plasma at 5 uM; format: ADME, cell-free, Canis lupus familiaris; conditions: read-out: PPB (converted)
[10] = Oral bioavailability in Sprague-Dawley rat at 5 mg/kg; format: ADME, organism-based; conditions: in vivo
B16-F10 [11] = test: Potentiation of temozolomide-induced cytotoxicity against mouse B16F10 cells xenografted in C57BL/6 mouse assessed as growth inhibition at 5 mg/kg/day, po after 17 days relative to temozolomide monotherapy; format: functional
In short: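 B16F10 syngeneic model: 6×10^4 cells in 50% matrigel injected sc into the flank of 6–8 week old female C57BL/6 mice (20 g), allocated to groups by injection order. Inhibitor given po bid days 6–11 at 1, 5 or 12.5 mg/kg/day; temozolomide 50 mg/kg/day po qd days 6–11. Tumor volume by caliper as L×W²/2; TGI versus temozolomide alone.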

[12] = AUC in CD1 mouse at 10 mg/kg, po; format: ADME, organism-based; design: dose 10 mg/kg, route oral; conditions: plasma
In short: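 Mouse PK: oral dose 10 mg/kg in 2.5% EtOH, 1 drop Tween-80, 25% PEG400 in PBS; iv dose 3 mg/kg in 2.5% EtOH, 5% DMSO, 1 drop Tween-80, 25% PEG400 in PBS. Oral bioavailability, iv half-life, oral AUC and Cmax derived from plasma profiles.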

[13] = Clearance in CD1 mouse at 10 mg/kg; format: ADME, organism-based; design: dose 10 mg/kg; conditions: in vivo
In short: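 Mouse pharmacokinetics. Oral dose of 10 mg/kg in 2.5% EtOH, 1 drop Tween-80 and 25% PEG400 in PBS. Intravenous dose of 3 mg/kg in 2.5% EtOH, 5% DMSO, 1 drop Tween-80 and 25% PEG400 in PBS.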

MX1 [14] = test: Potentiation of carboplatin-induced cytotoxicity against human MX1 cells xenografted in SCID mouse assessed as growth inhibition at 5 mg/kg/day, sc osmotic minipump after 42 days relative to carboplatin monotherapy; format: functional; conditions: route subcutaneous; in short: as §1
MX1 [15] = test: Potentiation of cyclophosphamide-induced cytotoxicity against human MX1 cells xenografted in SCID mouse assessed as growth inhibition at 5 mg/kg/day, sc osmotic minipump after 48 days relative to cyclophosphamide monotherapy; format: functional; conditions: route subcutaneous; in short: as §2
[16] = Volume of distribution at steady state in CD1 mouse at 10 mg/kg; format: ADME, organism-based; design: dose 10 mg/kg; conditions: in vivo, read-out: Vdss
MX1 [17] = test: Potentiation of cyclophosphamide-induced cytotoxicity against human MX1 cells xenografted in SCID mouse assessed as growth inhibition at 25 mg/kg/day, sc osmotic minipump after 48 days relative to cyclophosphamide monotherapy; format: functional; conditions: route subcutaneous; in short: as §2
[18] = Cmax in cynomolgus monkey at 2.5 mg/kg, po; format: ADME, organism-based, Macaca fascicularis; design: dose 2.5 mg/kg, route oral; conditions: in vivo
[19] = Volume of distribution at steady state in cynomolgus monkey at 2.5 mg/kg; format: ADME, organism-based, Macaca fascicularis; design: dose 2.5 mg/kg; conditions: in vivo, read-out: Vdss
B16-F10 [20] = test: Antitumor activity against mouse B16F10 cells xenografted in C57BL/6 mouse assessed as growth inhibition at 12.5 mg/kg/day, po after 14 days relative to control; format: functional
[21] = Clearance in Beagle dog at 2.5 mg/kg; format: ADME, organism-based, Canis lupus familiaris; design: dose 2.5 mg/kg; conditions: in vivo
Cytochrome P450 2A6 = target: T1, Cytochrome P450 2A6 (Homo sapiens, UniProt P11509); test: Inhibition of CYP2A6 in human liver microsomes; format: ADME, Microsome
T1 sequence (P11509 whole entry): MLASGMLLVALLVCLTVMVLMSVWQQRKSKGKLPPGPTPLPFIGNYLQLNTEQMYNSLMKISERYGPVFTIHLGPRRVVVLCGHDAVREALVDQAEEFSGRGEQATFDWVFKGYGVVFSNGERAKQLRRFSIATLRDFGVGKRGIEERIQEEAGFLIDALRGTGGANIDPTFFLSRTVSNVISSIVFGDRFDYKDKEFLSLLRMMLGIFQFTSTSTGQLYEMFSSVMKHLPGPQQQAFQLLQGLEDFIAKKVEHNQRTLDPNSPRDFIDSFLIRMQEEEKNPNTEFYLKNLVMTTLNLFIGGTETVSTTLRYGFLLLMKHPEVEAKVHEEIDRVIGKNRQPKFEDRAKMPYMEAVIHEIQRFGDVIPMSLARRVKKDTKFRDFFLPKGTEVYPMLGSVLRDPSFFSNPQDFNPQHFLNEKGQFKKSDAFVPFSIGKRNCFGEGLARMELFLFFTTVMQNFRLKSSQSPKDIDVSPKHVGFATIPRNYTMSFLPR

Cytochrome P450 1A2 = target: T2, Cytochrome P450 1A2 (Homo sapiens, UniProt P05177); test: Inhibition of CYP1A2 in human liver microsomes; format: ADME, Microsome
T2 sequence (P05177 whole entry): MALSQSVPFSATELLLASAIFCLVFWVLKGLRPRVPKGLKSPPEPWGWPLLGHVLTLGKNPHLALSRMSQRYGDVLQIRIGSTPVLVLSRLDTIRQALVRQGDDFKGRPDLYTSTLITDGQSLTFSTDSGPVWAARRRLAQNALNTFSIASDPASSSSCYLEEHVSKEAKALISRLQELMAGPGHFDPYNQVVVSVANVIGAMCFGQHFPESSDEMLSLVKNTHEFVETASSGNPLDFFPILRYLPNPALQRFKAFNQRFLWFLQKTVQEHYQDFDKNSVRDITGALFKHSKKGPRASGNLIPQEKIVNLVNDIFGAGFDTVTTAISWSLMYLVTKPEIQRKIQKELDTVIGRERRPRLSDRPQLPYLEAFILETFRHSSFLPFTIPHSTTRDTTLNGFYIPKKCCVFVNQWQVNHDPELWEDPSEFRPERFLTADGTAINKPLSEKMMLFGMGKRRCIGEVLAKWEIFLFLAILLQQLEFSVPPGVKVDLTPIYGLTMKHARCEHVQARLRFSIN

Cytochrome P450 2E1, sequence (P05181 whole entry): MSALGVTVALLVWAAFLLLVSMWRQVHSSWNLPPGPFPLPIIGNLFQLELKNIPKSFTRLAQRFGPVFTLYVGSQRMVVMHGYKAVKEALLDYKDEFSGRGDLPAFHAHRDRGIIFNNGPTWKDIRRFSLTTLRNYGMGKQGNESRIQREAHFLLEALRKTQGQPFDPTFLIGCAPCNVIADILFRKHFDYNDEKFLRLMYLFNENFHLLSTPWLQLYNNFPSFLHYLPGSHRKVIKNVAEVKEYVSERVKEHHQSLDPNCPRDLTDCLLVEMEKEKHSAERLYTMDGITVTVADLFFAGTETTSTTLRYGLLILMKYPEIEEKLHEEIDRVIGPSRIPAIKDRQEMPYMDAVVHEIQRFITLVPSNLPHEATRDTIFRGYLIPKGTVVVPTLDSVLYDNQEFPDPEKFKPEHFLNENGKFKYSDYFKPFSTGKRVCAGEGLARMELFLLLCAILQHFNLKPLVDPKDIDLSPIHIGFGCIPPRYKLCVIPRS
Cytochrome P450 3A4, sequence (P08684 whole entry): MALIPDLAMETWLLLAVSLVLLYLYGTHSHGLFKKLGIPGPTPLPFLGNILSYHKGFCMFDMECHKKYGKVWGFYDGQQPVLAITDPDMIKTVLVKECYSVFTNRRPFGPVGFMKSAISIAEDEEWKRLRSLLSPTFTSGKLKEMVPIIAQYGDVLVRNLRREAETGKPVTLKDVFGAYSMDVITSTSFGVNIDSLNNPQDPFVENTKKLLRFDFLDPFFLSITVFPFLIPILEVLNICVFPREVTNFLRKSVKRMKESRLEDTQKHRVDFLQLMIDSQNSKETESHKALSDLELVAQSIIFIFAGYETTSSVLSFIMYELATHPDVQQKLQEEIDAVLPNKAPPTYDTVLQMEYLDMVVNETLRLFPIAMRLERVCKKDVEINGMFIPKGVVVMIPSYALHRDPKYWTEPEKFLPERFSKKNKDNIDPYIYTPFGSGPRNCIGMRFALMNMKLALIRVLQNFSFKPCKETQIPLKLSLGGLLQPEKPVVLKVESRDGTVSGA

Cmax [1]: 500 ng/mL
fraction unbound at 5 µM [2]: 0.59
Activity (Cytochrome P450 2E1): Not Active
Activity (Cytochrome P450 3A4): Not Active
clearance [4]: 18.3 mL/min/kg
fraction unbound at 5 µM [5]: 0.59
Vd [7]: 3.6 L/kg
bioavailability [8]: 72%
fraction unbound at 5 µM [9]: 0.59
bioavailability [10]: 61%
AUC [12]: 2200 ng·h/mL
clearance [13]: 68.3 mL/min/kg
Vd [16]: 9.4 L/kg
Cmax [18]: 300 ng/mL
Vd [19]: 3.1 L/kg
clearance [21]: 10 mL/min/kg
Activity (Cytochrome P450 2A6): Not Active
Activity (Cytochrome P450 1A2): Not Active
SMILES: C[C@]1(c2nc3c(C(N)=O)cccc3[nH]2)CCCN1 [VELIPARIB]
TGI (MX1 [3]): 78%
TGI (MX1 [6]): 33%
TGI (B16-F10 [11]): 60%
TGI (MX1 [14]): 17%
TGI (MX1 [15]): 31%
TGI (MX1 [17]): 61%
TGI (B16-F10 [20]): 28%
